# Laboratory results reported in PMC3279955 (ACS chemical neuroscience, 2012).
# pIC50: −log10 of the molar value.
# Legend:
# [1] = tested on: human SMA patient fibroblasts; settings: commercially available GSK-3 inhibitors; cited from earlier work
# [2] = tested on: primary immature cortical neurons; test: Oxidative stress; format: cell-based
# Method in brief: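 Primary cortical neurons were exposed to test compound (20 μM) with or without homocysteic acid (HCA, 5 mM), which depletes glutathione. Survival was read by MTT assay after 48 h and expressed as percent of the no-inhibitor control, mean ± SEM. Live/dead staining with calcein AM and ethidium homodimer was done in parallel.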
# Δ7 SMA KO mouse [3] = test: Δ7 SMA KO neonatal mouse model: survival, body weight, tolerability; format: in vivo
# Δ7 SMA KO mouse [4] = test: Δ7 SMA KO mouse model: negative geotaxis test; format: in vivo; settings: 75 mg/kg once a day
# [5] = tested on: human SMA patient fibroblasts; test: SMN protein level in SMA patient fibroblasts by western blot; format: cell-based; settings: 72 h
# Method in brief: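 Fibroblasts from SMA patients were exposed to test compound (20, 25 or 30 μM) or DMSO vehicle for 72 h. SMN protein was assessed by Western blot and quantified from three separate experiments.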
# PKCβ2 = PKCβ2 (Homo sapiens, UniProt P05771); test: Kinase inhibition assay; format: biochemical
# GSK-3 = GSK-3 inhibition in the presence of 10 µM ATP; format: biochemical; settings: read-out: GSK-3 IC50; tested in the presence of 10 µM ATP
# Δ7 SMA KO mouse [6] = test: Δ7 SMA KO mouse model: tube test; format: in vivo; settings: 75 mg/kg once a day; postnatal day 6, 8, 10 and 12
# Sequence of PKCβ2 (P05771 1-673 isoform P05771-2): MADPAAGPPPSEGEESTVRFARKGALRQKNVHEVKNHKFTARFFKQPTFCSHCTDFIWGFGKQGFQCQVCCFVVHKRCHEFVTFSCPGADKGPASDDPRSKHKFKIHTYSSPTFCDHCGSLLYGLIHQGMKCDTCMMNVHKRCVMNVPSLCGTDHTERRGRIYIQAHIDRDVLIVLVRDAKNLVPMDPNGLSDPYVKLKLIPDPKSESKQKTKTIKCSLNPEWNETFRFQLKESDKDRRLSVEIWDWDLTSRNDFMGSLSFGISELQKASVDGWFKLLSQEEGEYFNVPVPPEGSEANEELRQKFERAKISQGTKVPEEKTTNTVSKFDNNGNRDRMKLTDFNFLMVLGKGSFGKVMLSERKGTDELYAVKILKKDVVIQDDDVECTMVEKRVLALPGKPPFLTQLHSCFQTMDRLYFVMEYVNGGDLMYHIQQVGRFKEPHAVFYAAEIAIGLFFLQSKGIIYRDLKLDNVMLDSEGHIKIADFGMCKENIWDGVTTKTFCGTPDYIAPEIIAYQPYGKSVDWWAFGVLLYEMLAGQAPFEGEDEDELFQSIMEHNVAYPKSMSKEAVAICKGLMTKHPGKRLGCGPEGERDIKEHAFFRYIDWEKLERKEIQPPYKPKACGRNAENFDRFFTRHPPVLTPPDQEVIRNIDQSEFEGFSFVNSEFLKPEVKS
compound,measurement,setting,value
O=C1Cc2c([nH]c3ccc([N+](=O)[O-])cc23)-c2ccccc2N1 [alsterpaullone],elevation of SMN levels in vitro,[1],shown to elevate SMN levels in vitro
CHIR98014,elevation of SMN levels in vitro,[1],shown to elevate SMN levels in vitro
"COc1ccc(CNC(=O)Nc2ncc([N+](=O)[O-])s2)cc1 [AR-A014418, reference compound]",elevation of SMN levels in vitro,[1],shown to elevate SMN levels in vitro
same,protection in the HCA oxidative stress model,"[2]; HCA 5 mM, MTT assay",provided some protection
"Cn1cc(C2=C(c3coc4ccccc34)C(=O)NC2=O)c2cc(Br)ccc21 [BIP-135, 3-(5-bromo-1-methyl-1H-indol-3-yl)-4-(benzofuran-3-yl)pyrrole-2,5-dione]",tolerability / toxicity in SMA KO animals,"Δ7 SMA KO mouse [3]; 75 mg/kg IP, 100% DMSO as vehicle",did not appear to be toxic and was well-tolerated
same,effect on SMA KO body weight versus vehicle,"Δ7 SMA KO mouse [3]; 75 mg/kg once a day, p = 0.0435, after around P6",showed an improvement in body weight
same,overall motor function (geotaxis and tube test),Δ7 SMA KO mouse [4],did not improve the overall motor function
same,percent of KO mice that completed the geotaxis test,"Δ7 SMA KO mouse [4]; P12, p = 0.0315",more KO animals treated with BIP-135 completed the geotaxis test
same,latency to complete the negative geotaxis test,Δ7 SMA KO mouse [4]; p = 0.0683,no significant treatment effects
same,increase in SMN levels compared to vehicle treated cells,"[5]; 25 µM, western blot",7 fold
same,toxicity in SMA patient fibroblasts (bell-shaped dose-response),[5]; higher concentrations,some toxicity at higher concentrations
same,pIC50,PKCβ2,6.66
same,protection of HCA-treated cortical neurons (survival),"[2]; 20 µM, HCA 5 mM, MTT assay, HCA alone approximately 25 percent survival",about 80%
same,protection in the HCA oxidative stress model,"[2]; HCA 5 mM, MTT assay",able to protect at a lower concentration
same,toxicity to neurons exposed to compound alone,[2]; absence of HCA,No significant toxicity
same,"tube test parameters (time hanging, number of pulls, hind-limb strength score, tube test score)",Δ7 SMA KO mouse [6],no significant treatment effect
